Phagocytosis inh: macrophage phagocytosis inhibition; actives 0.07% (n = 110,000); J774A.1 macrophage IgG-bead phagocytosis, imaging; inhibition, % at 5 µM;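 active = inhibition above the mean of the plate negative controls plus 5 SD, cut at about 13% in these data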;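 also: phagocytic index as fraction of beads internalized from green versus red external bead signal; plate controls were DMSO negative control for no effect and cytochalasin-D positive control for full effect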
RAM network inh: blocks the yeast RAM network. S. cerevisiae dse1pr::URA3 reporter, 5-FOA growth OD615, 2 d; analog-sensitive cbk1-as2 kinase mutant strain. inhibition, % at 50 µM. actives 1.8% (n = 190,000);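 active = inhibition above a set limit, 3 SD over mean compound inhibition, cut at about 8.4% in these data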;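 also: 0% = DMSO-only wells with no growth and 100% = 10 µM 1-NA-PP1 full growth; inhibition rescues growth on 5-FOA so higher OD means more RAM inhibition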
Yeast life ext: extends the lifespan of yeast; actives 0.68% (n = 130,000); inhibition of the nicotinamide effect, % at 10 µM; S. cerevisiae growth with nicotinamide, OD615; deaD strain in restrictive glucose medium;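 active = inhibition above a set limit, placed 3 SD over the median of all compounds, cut at about 26% in these data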;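 also: 0% = nicotinamide-treated wells and 100% = cells grown without nicotinamide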
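assay system = DeaD-strain S. cerevisiae | buffer or medium = restrictive glucose medium | reagent = 1.5 mM nicotinamide | compound = 10 µM single point, 0.25% DMSO | incubation = 48 h compound exposure at 30 °C, humidified | signal = OD615 measurement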
BB579 growth dn: yeast BB579 growth reduction in restrictive medium | S. cerevisiae BB579 growth, OD615, 48 h | inhibition, % at 10 µM | actives 0.51% (n = 140,000) | AID 804;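 active = inhibition above a set limit, 3 SD over the mean compound inhibition, cut at about 44% in these data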
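Detection: OD615 turbidity measurement; Material: Saccharomyces cerevisiae DeaD strain BB579, replicative lifespan model yeast; Timing: 48 h exposure, 30 °C; Doses: single 10 µM dose; Medium: CSMM-D restrictive synthetic medium containing dextrose (glucose); Controls: amphotericin B at 10 µg/mL as positive control.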
Measles CPE: protection of cells from measles virus; Measles virus-infected cells, CPE protection, absorbance; actives 1.5% (n = 140,000); protection (pct of control), % at 4 µM; AID 841; in the data active = protection mostly above about 24%, no sharp cut-off; inactive = mostly below about 26%
* marks the source's active call; other numbers are inactive results; . = no result given. Most compounds without a hit are left out; they make up all but 3.6% or so of the library.

SMILES | Phagocytosis inh | RAM network inh | Yeast life ext | BB579 growth dn | Measles CPE
CC(C)NC(=S)N(C)C1(c2ccccc2Cl)CCCCC1=O (stereo not given) | -8.6 | 2.3 | 3.8 | -31.0 | 20.7
COc1ccc(C2N(Cc3ccccc3)CCN2Cc2ccccc2)cc1[N+](=O)[O-] | . | 3.6 | . | . | .
O=C(Nc1ccccc1)Nc1ccccc1-n1ccnc1 | . | 0.7 | . | . | .
NC(=O)c1cc(-c2ccccc2)sc1NC(=O)CN1CCCCC1 | -12.8 | 1.5 | -6.9 | -17.7 | 26.0
COc1cc(-c2nnc(SCC(=O)N(C)C3CCS(=O)(=O)C3)o2)cc(OC)c1OC (stereo not given) | . | 2.0 | . | . | .
Cc1ccc(-c2c(C(=O)Nc3ccccc3C)c(C)[nH]c(=S)c2C#N)o1 | . | 8.5* | . | . | .
O=C1CC(c2ccc(Br)cc2)NC(c2ccc(Br)cc2)C1c1ccccc1 (stereo not given) | -6.7 | 1.4 | -0.4 | 5.0 | 53.0*
CCN(CC)C1=N/C(=C\c2ccc(OC)cc2)C(=O)N1c1ccccc1 | -6.4 | 0.9 | 0.9 | -54.9 | 68.9*
CCOCCCNCc1cc(Br)ccc1OCc1ccccc1 | . | 0.7 | 6.6 | -19.6 | 16.3
O=S(=O)(c1ccccc1)N1CCN=C1SCc1ccc(Cl)cc1 | . | 0.7 | . | . | .
C=CCn1c(SCC(=O)Nc2sc(C)c(C)c2C(=O)OCC)nnc1-c1sc(N)nc1C | 3.1 | 11.1* | -6.3 | -27.6 | 7.8
Cc1cc(N/N=C/c2ccc(O)cc2O)nc(-c2ccccc2O)n1 | -7.7 | 10.3* | 0.5 | -36.1 | 3.3
O=c1cc(-c2c(F)c(F)c(F)c(F)c2F)oc2c(F)c(F)c(F)c(F)c12 | -2.9 | 0.0 | 105.9* | -32.0 | -0.9
COc1ccc(-c2nnc(COc3ccc4ccccc4c3)o2)cc1OC | . | 9.7* | -6.8 | -17.5 | 2.3
O=C(O)c1cn(Cc2ccccn2)c(=O)c2ccccc12 | . | 2.9 | . | . | .
Cc1cc(C)c(NC(=O)COC(=O)CSc2ccc(Br)cc2C)c(C)c1 | 0.5 | 8.2 | 8.9 | -43.7 | 17.1
O=c1c2c3c(sc2nc2n1CCCC2)CCC3 | . | 0.9 | -9.6 | -5.0 | 35.9*
CCn1c2ccccc2c2cc(NC(=O)COc3ccccc3OC)ccc21 | . | 9.6* | -5.8 | -9.3 | 2.8
Cc1ccc(N(CC(=O)NCCSc2nc3ccccc3s2)S(=O)(=O)c2ccccc2)c(C)c1 | -8.0 | 9.2* | 6.8 | -18.9 | 20.4
C=CCOc1ccc2c(c1)c(S(=O)(=O)c1ccc(C)cc1)cn2COC | 0.8 | 9.9* | -5.6 | -40.3 | 16.3
COc1ccc(CNC(N)=O)cc1OC | -0.9 | 2.9 | 5.1 | -26.9 | 26.6
CCOC(=O)Cn1nnnc1C(CC)N(Cc1cccs1)Cc1cc2ccc(OC)cc2[nH]c1=O (stereo not given) | 1.0 | 9.6* | 0.3 | -35.4 | 19.5
O=C(CCCSc1nnnn1-c1cccc2ccccc12)c1ccc(F)cc1 | -0.4 | 9.4* | -1.4 | -31.5 | 11.9
Cc1nonc1NC(=O)CSc1nc(C2CCCCC2)nc2ccccc12 | -0.7 | 5.8 | 61.3* | -33.0 | 8.6
CCOC(=O)C1C(c2cccc(F)c2)NC(=S)NC1(O)C(F)(F)F (stereo not given) | -6.6 | -0.3 | -2.5 | -5.1 | 10.7
SMILES | Phagocytosis inh | RAM network inh | Yeast life ext | BB579 growth dn | Measles CPE
CCCNC(=O)CN1C(=O)NC(Cc2c[nH]c3ccccc23)C1=O (stereo not given) | . | 0.2 | . | . | .
C=CCn1c(SCC(=O)NC2CCCCC2)nnc1-c1sc(N)nc1C | -0.6 | 0.3 | -3.7 | -20.0 | 13.0
COCCN(C(=O)Nc1ccccc1)c1ccccc1C | . | 0.7 | -4.4 | -23.3 | 57.5*
CN(Cc1ccccc1)C(=O)CCSc1nc(-c2ccc3c(c2)OCO3)cc(C(F)(F)F)n1 | . | 9.9* | . | -39.3 | 8.2
O=C(CS(=O)c1ccc(C(F)(F)F)cc1[N+](=O)[O-])Oc1ccccc1 (stereo not given) | 0.5 | 1.1 | 40.4* | -36.3 | 5.8
O=C1SC(SC(=Nc2ccccc2)Nc2ccccc2)C(=O)N1c1ccccc1 (stereo not given) | -1.9 | 1.6 | 33.7* | -8.7 | 3.5
O=C(NNC(=S)NC(=O)c1sc2ccccc2c1Cl)c1ccc(Cl)cc1 | -2.6 | 3.2 | 1.5 | -5.1 | 4.8
N/C(=N\N=C\c1ccc2c(c1)OCO2)SC1CC(=O)N(c2ccc(C(=O)O)cc2)C1=O (stereo not given) | . | 8.6* | . | . | .
O=Cc1ccc(OC(=O)c2cccnc2)cc1 | . | 1.9 | . | . | .
COc1ccc(/C=N/NC(=O)CC2N=C(Cc3ccccc3)NNC2=O)cc1OC (stereo not given) | -4.2 | 0.7 | -4.9 | -40.5 | 27.8*
O=C(CSc1nc(-c2ccco2)cc(C(F)(F)F)n1)Nc1ccc2c(c1)CCC2 | 0.6 | 8.5* | -17.8 | -24.0 | 7.8
CCc1ccc2c(c1)C1(NN=C(c3ccc(C)cc3)S1)C(=O)N2 (stereo not given) | . | 2.8 | . | 96.3* | 20.2
CCc1nc2c(cnn2-c2ccc(Cl)cc2)c(=O)n1-c1ccc(OC)cc1 | -0.4 | 7.6 | -4.9 | -25.7 | 55.6*
CN1CCN(C2=CC(=O)OC23CCCCC3)CC1 | . | -1.0 | . | -38.3 | 3.5
CCOc1cc(/C=N/NC(N)=O)ccc1OC(=O)c1ccc(C)cc1 | . | 6.1 | -8.3 | -40.0 | 20.4
CNC(=O)c1ccc(OCc2ccccc2)c(OC)c1 | 2.8 | 0.6 | -9.1 | -3.3 | 75.6*
COC1CCCN(C(=O)c2ccc(OC3CCN(CCc4ccccc4)CC3)cc2)C1 (stereo not given) | . | 1.1 | . | . | .
COc1ccc(OCc2nnc(SCC(N)=O)n2-c2ccccc2OC)cc1 | 0.0 | 0.2 | -7.5 | 0.2 | 1.9
N#C/C(=C\c1ccc(-c2ccccc2)cc1)c1nc(-c2ccco2)cs1 | . | 8.4* | 2.4 | -50.0 | 10.4
COc1ccc(Cn2c(C3CC3)nc3ccc(NC(=O)c4ccco4)cc3c2=O)cc1 | -1.0 | 3.5 | -8.9 | -68.0 | 36.5*
CCCCc1oc2ccccc2c1C(=O)c1cc(I)c(OCCN(CC)CC)c(I)c1 | . | . | -9.8 | 99.0* | 15.6
Cc1ccc2ccc(C(Nc3ccccn3)c3ccccc3)c(O)c2n1 (stereo not given) | -0.4 | 0.7 | -3.5 | -56.8 | 17.7
COc1ccc(C(=O)Cn2nnc(-c3ccccc3NC(=O)C3CCCCC3)n2)cc1 | . | 3.7 | -5.1 | -16.8 | 32.2*
COc1ccc(N2CCN(c3c(S(=O)(=O)c4ccccc4)cnc4ccc(OC)cc34)CC2)cc1 | -7.9 | 0.9 | 4.1 | -25.4 | 22.8*
COc1cccc(N2CCN(C(=O)c3nc4nc(C)cc(C)n4n3)CC2)c1 | . | 3.0 | . | . | .
Cc1cccc(C)c1NC(=O)C(NC(=O)c1ccccn1)c1ccccc1[N+](=O)[O-] (stereo not given) | . | 0.8 | 2.7 | -18.8 | 21.1

Compound activity deposited in PubChem BioAssay by several laboratories.
